SMILES strings stand for the structures. Several values for one entry are separate records, joined by “and”; a condition that tells them apart may be missing. Equal entries are not always repeated.

The source of these data is paper PMC9078949 (RSC Advances, 2018).

Data set [1] deals with T1, CXCR2 (Homo sapiens, UniProt P25025).
T1 sequence (P25025 1-360): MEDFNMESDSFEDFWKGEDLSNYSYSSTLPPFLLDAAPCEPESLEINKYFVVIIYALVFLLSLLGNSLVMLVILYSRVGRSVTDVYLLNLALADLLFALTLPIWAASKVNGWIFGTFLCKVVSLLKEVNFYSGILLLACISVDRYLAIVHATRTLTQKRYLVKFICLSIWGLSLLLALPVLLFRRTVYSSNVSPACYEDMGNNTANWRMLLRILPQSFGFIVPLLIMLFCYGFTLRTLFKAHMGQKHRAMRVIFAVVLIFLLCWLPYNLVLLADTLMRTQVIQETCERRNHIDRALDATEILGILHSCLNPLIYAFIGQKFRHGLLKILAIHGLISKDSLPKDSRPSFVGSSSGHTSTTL
Kind of data set: CXCR2 antagonistic activity assay. It is filed as cell-based. In a few lines:
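HEK293 cells stably co-expressing Gα16 with either CXCR1 or CXCR2 were seeded and grown for 24 h. They were loaded with 2 μmol L−1 Fluo-4 AM in HBSS (pH 7.4, with BSA and 250 μmol L−1 sulfinpyrazone) for 45 min at 37 °C, and excess dye was removed. Test compound was added for 10 min at room temperature before IL-8 injection. Calcium signal was read at ex 485/em 525 nm. IC50 came from nonlinear regression of log concentration–response curves; each experiment was run ≥3 times.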

Data set [2] relates to CFPAC1 cells. As to the kind of experiment: Anti-proliferation assay. In kind it is cell-based. As to conditions: 6.25, 12.5, 25, 50 and 100 μM; 72 h; MTT. In a few lines: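 CFPAC1 pancreatic cancer cells were seeded at 4000 cells per well and left to adhere for 24 h. They were then exposed for 72 h to medium alone or to test compound at 6.25, 12.5, 25, 50 or 100 μM. Viability was read by MTT. Growth inhibition (%) = [1 − (A/B)] × 100, where A is treated and B is untreated absorbance.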

Data set [3] relates to CFPAC1 cells. Kind of data set: Wound healing assay. As to conditions: Homo sapiens, CFPAC-1, 48 h, read-out: migration inhibitory rate. It is filed as cell-based. A digest of the protocol: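 CFPAC1 cells were seeded at 5 × 10^5 per well in 6-well plates and grown to 90% confluence. The monolayer was scratched with a sterile pipette tip and rinsed three times with PBS. Cells were then exposed to 1‰ DMSO or 10 μM test compound. Wounds were photographed at 0, 24 and 48 h. Inhibition (%) = [1 − (0 h area − 24 h or 48 h area)/0 h area] × 100.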

Data set [4] has as its system CFPAC1 cells. As to the kind of experiment: Cell migration assay. In kind it is cell-based. As to conditions: 10 μM, 24 h, 3 visual fields, control group 1221 ± 57 cells.
The nature of data set [5]: SIF stability assay. It is filed as in vitro ADME. As to conditions: @45 min, 37 °C, pH 7.4. A digest of the protocol:
(§1)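 Two media were used. SIF: pancreatin 0.68 g per 100 mL of 50 mM potassium phosphate, pH 7.4. SGF: pepsin 3.2 g per 1000 mL of water with 2.0 g NaCl and 7.0 mL concentrated HCl, pH about 1.2. Test article was added from a 100 μg mL−1 stock and incubated at 37 °C with gentle agitation. Samples at 0, 15 and 45 min were quenched in methanol with 1 μg mL−1 internal standard and analysed by LC/MS. Percent remaining relative to 0 min used the peak-area ratio.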

Data set [6] can be described thus: SGF stability assay. It is filed as in vitro ADME. As to conditions: @45 min, 37 °C, pH about 1.2. A digest of the protocol: as §1
A short description of data set [7]: Plasma stability assay, rat plasma. As to conditions: @45 min, 37 °C. In kind it is in vitro ADME. A digest of the protocol: (§2)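 Rat or human plasma was spiked with test article from a 100 μg mL−1 stock and incubated at 37 °C with gentle agitation. Aliquots taken at 0, 15 and 45 min were quenched in methanol containing 1 μg mL−1 internal standard, then centrifuged and analysed by LC/MS. Percent remaining relative to 0 min was based on the analyte/internal standard peak-area ratio.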

A short description of data set [8]: Plasma stability assay, human plasma. In kind it is in vitro ADME. As to conditions: @45 min, 37 °C. In a few lines: as §2
Data set [9] in a line: Liver microsome stability assay, rat. In kind it is in vitro ADME. As to conditions: @45 min, 37 °C, NADPH. In a few lines:
(§3)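 Rat or human liver microsomes (1 mg mL−1) were mixed with NADPH (from a 50 mM stock) and pre-warmed for 5 min at 37 °C. Reactions were started with test article from a 100 μg mL−1 stock and kept at 37 °C. Samples at 0, 15 and 45 min were quenched in methanol containing 1 μg mL−1 internal standard, then centrifuged and analysed by LC/MS. Disappearance was derived from the analyte/internal standard peak-area ratio.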

Data set [10] in a line: Liver microsome stability assay, human. It is filed as in vitro ADME. As to conditions: @45 min, 37 °C, NADPH. In a few lines:
as §3

Data set [11] is described as follows: Oral pharmacokinetic study in rats. As to conditions: SD, rat, plasma, 10 mg/kg. In kind it is in vivo. In a few lines: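 SD rats received test compound at 10 mg kg−1 by oral gavage in 2% DMSO + 98% (0.5% MC). Venous blood was sampled at 0, 0.25, 0.5, 1, 2, 4, 6, 8 and 24 h. Plasma was separated by centrifugation, stored at −20 °C and assayed by LC/MS. Cmax, Tmax, t1/2 and AUC were then calculated.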

As to `O=C(c1cccc(Nc2c(NC3C[C@@H]4CC[C@H]3C4)c(=O)c2=O)c1O)N1CCCC1` (stereo partly drawn) [2e, 3-(((1S,4R)-Bicyclo[2.2.1]heptan-2-yl)amino)-4-((2-hydroxy-3-(pyrrolidine-1-carbonyl)phenyl)amino)cyclobut-3-ene-1,2-dione], the “Ratio = CXCR1 IC50/CXCR2 IC50 (selectivity for CXCR2 over CXCR1)” value in data set [1] is on record as 60.4. Also, in [2], the “inhibitory effect on the CFPAC1 cell line (survival rate)” value is “no inhibitory effect”. Moreover, in data set [3], the inhibition at 10 µM is 20.2%. In addition, the “number of cells traversed into the lower chamber of the Transwell” value in data set [4] is recorded as 727 ± 50 cells. Besides, the “Remaining percentage, SIF” value in data set [5] was determined as 92.2 ± 2.0%. Further, in data set [6], the “Remaining percentage, SGF” value is greater than 99%. Further, in [7], the “Remaining percentage, plasma stability, rat” value is listed as greater than 99%. In addition, the “Remaining percentage, plasma stability, human” value in [8] is greater than 99%. For the same compound, in [9], the “Remaining percentage, liver microsome stability, rat” value is 84% and 84.2 ± 3.4%. Further, the “Remaining percentage, liver microsome stability, human” value in data set [10] was 27% and 27.4 ± 4.3%. In data set [11], this compound had an AUC(0-inf) of 8940 ± 3460 ng·h/mL, an exposure AUC(0-t) of 8820 ± 3560 ng·h/mL, a Cmax of 2860 ± 94 ng/mL and an MRT of 3.43 ± 0.73 h. In addition, in data set [11], the Tmax worked out at 0.33 ± 0.14 h, the half-life is 2.58 ± 0.74 h and the k el was 7.92e-05 s⁻¹.
